According to BindingDB's records for doi:10.1021/jm030311v (Southern Research Institute, 2004):
pEC50, pIC50, pKi: −log10 of the molar value.

Columns and labels:
[1] = Apparent antagonist activity determined by measuring the ability to inhibit stimulation of [35S]GTP-gamma-S, binding to opioid receptor delta 1 in guinea pig caudate membranes
[2] = Inhibitory concentration required for 50% inhibition of antagonism towards opioid receptor delta 1 in [35S]GTP-gamma-S, binding assay in guinea pig caudate
[3] = molecular target: Kappa-type opioid receptor (Cavia porcellus, UniProt P41144); assay: Apparent binding affinity of compound was determined by antagonism towards Opioid receptor kappa 1 in [35S]GTP-gamma-S, binding assay in guinea pig caudate
[4] = molecular target: T1, Mu-type opioid receptor (Cavia porcellus, UniProt P97266); assay: Apparent binding affinity of compound was determined by antagonism towards Opioid receptor mu 1 in [35S]GTP-gamma-S, binding assay in guinea pig caudate
[5] = molecular target: T1, Mu-type opioid receptor; assay: Agonistic activity towards Opioid receptor mu 1 was determined in [35S]GTP-gamma-S, binding assay in guinea pig caudate
Summary of the method: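 Guinea pig caudate membranes (10-20 µg protein) incubated 3 h at 22 °C in Tris-HCl pH 7.4 containing 100 mM NaCl, 10 mM MgCl2, 1 mM EDTA, 100 µM GDP and 0.05-0.1 nM [35S]GTP-γ-S, then filtered and counted. Nonspecific binding defined with 10 µM GTP-γ-S. Site isolation used CTAP, nor-BNI, NTI or TIPP. […] Three experiments pooled; logistic fit.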

T1 sequence (P97266 whole entry): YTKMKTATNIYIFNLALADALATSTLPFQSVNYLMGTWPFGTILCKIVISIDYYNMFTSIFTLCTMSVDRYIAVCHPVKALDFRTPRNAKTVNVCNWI
Sequence of Kappa-type opioid receptor (P41144 whole entry): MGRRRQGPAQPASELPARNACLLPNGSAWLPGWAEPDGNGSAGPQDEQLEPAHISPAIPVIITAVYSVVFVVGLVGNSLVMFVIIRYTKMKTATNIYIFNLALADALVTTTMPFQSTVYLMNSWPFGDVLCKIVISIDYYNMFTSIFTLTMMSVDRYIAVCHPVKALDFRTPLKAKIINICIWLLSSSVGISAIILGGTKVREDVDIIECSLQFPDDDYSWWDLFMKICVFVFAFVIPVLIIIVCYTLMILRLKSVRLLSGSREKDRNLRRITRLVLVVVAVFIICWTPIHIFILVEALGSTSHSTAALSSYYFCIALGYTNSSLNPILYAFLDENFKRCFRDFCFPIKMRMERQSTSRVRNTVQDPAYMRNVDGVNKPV

Compound	pKi [1]	pIC50 [2]	further results
Oc1ccc2c3c1OC1c4ncc(-c5ccc(Cl)cc5)cc4C[C@@]4(O)[C@@H](C2)N(CC2CC2)CC[C@]314 (stereo partly drawn) [5'-(Chlorophenyl)-17-(cyclopropylmethyl) -6,7-didehydro-3,14-dihydroxy-4,5alpha-epoxypyrido-[2',3':6,7]morphinan]	9.74	–	–
CN1CC[C@]23c4c5ccc(O)c4O[C@H]2c2ncc(-c4ccccc4)cc2C[C@@]3(O)C1C5 [19-methyl-6-phenyl-(2S,10R)-11-oxa-8,19-diazahexacyclo[10.9.1.01,10.02,18.04,9.016,22]docosa-4(9),5,7,12,14,16(22)-hexaene-2,13-diol]	–	6.04	–
CN1CC[C@]23c4c5ccc(O)c4O[C@H]2c2ncc(-c4ccc(Cl)cc4)cc2C[C@@]3(O)C1C5 [6-(4-chlorophenyl)-19-methyl-(2S,10R)-11-oxa-8,19-diazahexacyclo[10.9.1.01,10.02,18.04,9.016,22]docosa-4(9),5,7,12,14,16(22)-hexaene-2,13-diol]	–	–	pKi [3]: 6.12; pKi [4]: < 6.00
CN1CC[C@]23c4c5ccc(O)c4O[C@H]2c2ncc(-c4ccc(Br)cc4)cc2C[C@H]3C1C5 [6-(4-bromophenyl)-19-methyl-(2R,10R)-11-oxa-8,19-diazahexacyclo[10.9.1.01,10.02,18.04,9.016,22]docosa-4(9),5,7,12,14,16(22)-hexaen-13-ol]	–	7.26	–
C[C@@H](NC(=O)[C@@H](N)Cc1ccc(O)cc1)C(=O)NCC(=O)N(C)[C@@H](Cc1ccccc1)C(=O)NCCO [[tyrosyl-3,5-3H(N)]-D-Ala2-Mephe4-glyol5-enkephalin]	–	–	pEC50 [5]: 6.38
CN1CC[C@]23c4c5ccc(O)c4O[C@H]2c2ncc(-c4ccc(Cl)cc4Cl)cc2C[C@H]3C1C5 [6-(2,4-dichlorophenyl)-19-methyl-(2R,10R)-11-oxa-8,19-diazahexacyclo[10.9.1.01,10.02,18.04,9.016,22]docosa-4(9),5,7,12,14,16(22)-hexaen-13-ol]	8.96	–	–
CN1CC[C@]23c4c5ccc(O)c4O[C@H]2c2ncc(-c4ccc(Cl)c(Cl)c4)cc2C[C@H]3C1C5 [6-(3,4-dichlorophenyl)-19-methyl-(2R,10R)-11-oxa-8,19-diazahexacyclo[10.9.1.01,10.02,18.04,9.016,22]docosa-4(9),5,7,12,14,16(22)-hexaen-13-ol]	–	7.13	–
CN1CC[C@]23c4c5ccc(O)c4O[C@H]2c2ncc(-c4ccc(Cl)cc4)cc2C[C@H]3C1C5 [6-(4-chlorophenyl)-19-methyl-(2R,10R)-11-oxa-8,19-diazahexacyclo[10.9.1.01,10.02,18.04,9.016,22]docosa-4(9),5,7,12,14,16(22)-hexaen-13-ol]	7.96	–	–
CN1CC[C@]23c4c5ccc(O)c4O[C@H]2c2ncccc2C[C@H]3C1C5 [19-methyl-(2R,10R)-11-oxa-8,19-diazahexacyclo[10.9.1.01,10.02,18.04,9.016,22]docosa-4(9),5,7,12,14,16(22)-hexaen-13-ol]	6.23	–	–
Oc1ccc2c3c1O[C@H]1c4ncc(-c5ccc(Cl)cc5)cc4C[C@H]4C(C2)N(CC2CC2)CC[C@]314 [6-(4-chlorophenyl)-19-cyclopropylmethyl-(2R,10R)-11-oxa-8,19-diazahexacyclo[10.9.1.01,10.02,18.04,9.016,22]docosa-4(9),5,7,12,14,16(22)-hexaen-13-ol]	8.80	–	–
